ChEMBL document CHEMBL2406995, “Cytotoxic indole alkaloids from Tabernaemontana divaricata” (J Nat Prod, 2013)

What was measured:
Type in all cases: functional, cell-based
SW480 = experiment: Cytotoxicity against human SW480 cells after 48 hrs by MTT assay; settings: SW480, 48 h
Procedure, shortened: (§1)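 Adherent cells grown in RPMI1640 or DMEM plus 10% FBS at 37 °C, 5% CO2. They were seeded in 96-well plates and left 12 h to adhere before dosing. MTT viability was used to plot growth curves, and IC50 was calculated by Reed and Muench's method.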

A549 = experiment: Cytotoxicity against human A549 cells after 48 hrs by MTT assay; settings: A549, 48 h; procedure, shortened: as §1
[1] = Cytotoxicity against human […] cells after 48 hrs by MTT assay; procedure, shortened: as §1
HL-60 = experiment: Cytotoxicity against human HL60 cells after 48 hrs by MTT assay; settings: HL-60, 48 h
Procedure, shortened: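 Suspension (leukemia) cells seeded just before drug addition at an initial density of 1 × 10^5 cells/mL. They were grown in RPMI1640 or DMEM with 10% FBS, 5% CO2, 37 °C. Cells were exposed for 48 h to […], 0.32, 1.6, 8 and 40 μM in triplicate, with cisplatin as positive control. Viability was read by MTT and IC50 was derived by Reed and Muench's method.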

MCF7 = experiment: Cytotoxicity against human MCF7 cells after 48 hrs by MTT assay; settings: MCF7, 48 h; procedure, shortened: as §1

Compound	IC50 (SW480) [µM]	IC50 (A549) [µM]	IC50 [1] [µM]	IC50 (HL-60) [nM]	IC50 (MCF7) [µM]
CC[C@H]1C[C@@H]2CN3CCc4c([nH]c5c([C@H]6C[C@H]7[C@]8(C(=O)OC)CO[C@H](N(C)[C@H]8Cc8c6[nH]c6ccccc86)[C@@]76O[C@@H]6C)c(OC)ccc45)[C@](C(=O)OC)(C2)[C@H]13	2.59	3.52	3.41	790	3.1
CC[C@@]12CC(C(=O)OC)=C3Nc4cc5c(cc4[C@@]34CCN(C[C@H]3O[C@H]31)[C@@H]24)[C@@H]1[C@H](O5)[C@@H](O)[C@@]2(CC)CC(C(=O)OC)=C3Nc4c(cc(O)c(OC)c4OC)[C@@]34CCN1[C@@H]24 [CONOPHYLLINE]	1.49	0.21	0.35	170	1.02
C/C=C1/CN(C)[C@H]2Cc3c([nH]c4ccccc34)[C@H](c3cc4c5c([nH]c4cc3OC)[C@]3(C(=O)OC)C[C@@H]4C[C@H](CC)[C@@H]3N(CC5)C4)C[C@H]1[C@]2(CO)C(=O)OC	13.4	14.8	12.3	2680	12.6
C/C=C1/CN(C)[C@H]2Cc3c([nH]c4ccccc34)[C@@H](c3c(O)ccc4c5c([nH]c34)[C@]3(C(=O)OC)C[C@H]4C[C@H](CC)[C@@H]3N(CC5)C4)C[C@@H]1[C@]2(CO)C(=O)OC	2.72	9.4	3.75	2900	3.02
CC[C@@]12CC[C@@H]3N(C)c4ccc([C@@H]5[C@H]6O[C@H]6[C@@]6(CC)CC(C(=O)OC)=C7Nc8c(cc(O)c(OC)c8OC)[C@@]78CCN5[C@@H]68)cc4[C@@]34CCN(C[C@H]3O[C@H]31)[C@@H]24 [CONOFOLINE]	13.7	10.3	10.3	800	14
C/C=C1/CN(C)[C@H]2Cc3c([nH]c4ccccc34)[C@H](c3cc4[nH]c5c(c4cc3OC)CCN3C[C@H]4C[C@H](CC)[C@H]3[C@H]5C4)C[C@H]1[C@]2(CO)C(=O)OC	13	28.5	14.8	3880	13.2
C/C=C1/CN(C)[C@H]2Cc3c([nH]c4ccccc34)[C@H](c3cc4[nH]c5c(c4cc3OC)CCN3C[C@H]4C[C@H](CC)[C@H]3[C@@]5(C(=O)OC)C4)C[C@H]1[C@]2(CO)C(=O)OC	16.5	16.5	9.86	2350	13.3
CC[C@H]1C[C@H]2C[C@H]3c4[nH]c5ccc(OC)cc5c4CCN([C@@H]13)[C@@H]2CC(C)=O	13	28.5	14.8	3880	13.2
